Where only a bound is given, the exact number is not on record here.

Experimental findings from ChEMBL document CHEMBL3286292, “Synthesis and antimicrobial activity of amine linked bis- and tris-heterocycles” (2014) are described below.

Holding throughout (type): functional
The test system of assay [1] is Klebsiella pneumoniae. Briefly: Antibacterial activity against Klebsiella pneumoniae assessed as growth inhibition at 50 ug/well after 24 hrs by agar well diffusion method. Conditions: read-out: DIZ. The essentials: (§1)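 Agar well diffusion on […] swabbed with a 24 h broth culture. Samples were dissolved in DMSO and loaded at three per-well amounts into 6 mm wells. Incubation was 37 °C for 24 h, then inhibition zone diameter was read in mm. DMSO served as the negative control. Runs were in duplicate and averaged.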

Assay [2] concerns Klebsiella pneumoniae. The assay is described as follows: Antibacterial activity against Klebsiella pneumoniae assessed as growth inhibition at 100 ug/well after 24 hrs by agar well diffusion method. Conditions: read-out: DIZ. The essentials: as §1
Assay [3] relates to Penicillium chrysogenum. Briefly: Fungicidal activity against Penicillium chrysogenum after 48 hrs.
The test system of assay [4] is Staphylococcus aureus. Briefly: Bactericidal activity against Staphylococcus aureus after 24 hrs.
For assay [5], the system named is Klebsiella pneumoniae. The assay is described as follows: Bactericidal activity against Klebsiella pneumoniae after 24 hrs.
The subject of assay [6] is Bacillus subtilis. The assay is described as follows: Bactericidal activity against Bacillus subtilis after 24 hrs.
Assay [7] concerns Bacillus subtilis. The assay is described as follows: Antibacterial activity against Bacillus subtilis assessed as growth inhibition at 100 ug/well after 24 hrs by agar well diffusion method. Conditions: read-out: DIZ. The procedure, abridged: as §1
The test system of assay [8] is Bacillus subtilis. Briefly: Antibacterial activity against Bacillus subtilis assessed as growth inhibition at 50 ug/well after 24 hrs by agar well diffusion method. Conditions: read-out: DIZ. The essentials: as §1
Assay [9] has as its system Staphylococcus aureus. Briefly: Antibacterial activity against Staphylococcus aureus assessed as growth inhibition at 50 ug/well after 24 hrs by agar well diffusion method. Conditions: read-out: DIZ. The procedure, abridged: as §1
Assay [10] deals with Bacillus subtilis. The assay is described as follows: Antibacterial activity against Bacillus subtilis assessed as growth inhibition after 24 hrs by broth dilution method. The essentials:
(§2)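 Tube broth dilution with fresh nutrient broth as diluent and a 24 h old bacterial culture. Compound dilutions were added to the tubes, which were incubated at 37 °C for 24 h. Solvent control without sample was run in parallel. MIC was the lowest concentration showing no visible turbidity.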

For assay [11], the system named is Aspergillus niger. Briefly: Antifungal activity against Aspergillus niger assessed as inhibition of spore germination at 50 ug/well after 48 hrs by agar well diffusion method. Conditions: read-out: DIZ. The essentials:
(§3)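 Well diffusion using 6 mm bored wells loaded with DMSO solutions at three per-well amounts, with a DMSO negative control. Plates were held at 28 °C for 48 h, then zone of inhibition diameter was measured in mm. Runs were in duplicate and averaged.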

Assay [12] has as its system Aspergillus niger. Briefly: Fungicidal activity against Aspergillus niger after 48 hrs.
In assay [13] the test system is Bacillus subtilis. The assay is described as follows: Antibacterial activity against Bacillus subtilis assessed as growth inhibition at 25 ug/well after 24 hrs by agar well diffusion method. Conditions: read-out: DIZ. The procedure, abridged:
as §1

Assay [14] deals with Penicillium chrysogenum. Briefly: Antifungal activity against Penicillium chrysogenum assessed as growth inhibition after 48 hrs by broth dilution method. The procedure, abridged:
(§4)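 Tube broth dilution with nutrient broth as diluent. Compound dilutions were added to fungal cultures and incubated at 28 °C for 48 h. A solvent control without sample was included. MIC was the lowest concentration with no visible growth or turbidity.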

Assay [15] concerns Klebsiella pneumoniae. The assay is described as follows: Antibacterial activity against Klebsiella pneumoniae assessed as growth inhibition at 25 ug/well after 24 hrs by agar well diffusion method. Conditions: read-out: DIZ. The procedure, abridged:
as §1

Assay [16] concerns Aspergillus niger. Briefly: Antifungal activity against Aspergillus niger assessed as growth inhibition after 48 hrs by broth dilution method. The essentials: as §4
Assay [17] relates to Klebsiella pneumoniae. The assay is described as follows: Antibacterial activity against Klebsiella pneumoniae assessed as growth inhibition after 24 hrs by broth dilution method. The essentials: as §2
Assay [18] has as its system Aspergillus niger. Briefly: Antifungal activity against Aspergillus niger assessed as inhibition of spore germination at 25 ug/well after 48 hrs by agar well diffusion method. Conditions: read-out: DIZ. The procedure, abridged: as §3
Assay [19] has as its system Pseudomonas aeruginosa. The assay is described as follows: Antibacterial activity against Pseudomonas aeruginosa assessed as growth inhibition at 100 ug/well after 24 hrs by agar well diffusion method. Conditions: read-out: DIZ. The essentials: as §1
In assay [20] the test system is Staphylococcus aureus. Briefly: Antibacterial activity against Staphylococcus aureus assessed as growth inhibition after 24 hrs by broth dilution method. The essentials:
as §2

Assay [21] deals with Pseudomonas aeruginosa. The assay is described as follows: Bactericidal activity against Pseudomonas aeruginosa after 24 hrs.
For assay [22], the system named is Pseudomonas aeruginosa. The assay is described as follows: Antibacterial activity against Pseudomonas aeruginosa assessed as growth inhibition at 25 ug/well after 24 hrs by agar well diffusion method. Conditions: read-out: DIZ. The essentials: as §1
The test system of assay [23] is Staphylococcus aureus. The assay is described as follows: Antibacterial activity against Staphylococcus aureus assessed as growth inhibition at 25 ug/well after 24 hrs by agar well diffusion method. Conditions: read-out: DIZ. The essentials: as §1
Assay [24] relates to Staphylococcus aureus. The assay is described as follows: Antibacterial activity against Staphylococcus aureus assessed as growth inhibition at 100 ug/well after 24 hrs by agar well diffusion method. Conditions: read-out: DIZ. The procedure, abridged: as §1
Assay [25] deals with Pseudomonas aeruginosa. The assay is described as follows: Antibacterial activity against Pseudomonas aeruginosa assessed as growth inhibition after 24 hrs by broth dilution method. The procedure, abridged:
as §2

Assay [26] relates to Pseudomonas aeruginosa. The assay is described as follows: Antibacterial activity against Pseudomonas aeruginosa assessed as growth inhibition at 50 ug/well after 24 hrs by agar well diffusion method. Conditions: read-out: DIZ. The procedure, abridged:
as §1

In the case of `c1ccc(-c2c[nH]c(Nc3cc(-c4ccccc4)n(-c4nc(-c5ccccc5)cs4)n3)n2)cc1`, the zone of inhibition at 50 µg/disc was 29 mm in the assay on Klebsiella pneumoniae [1]; 26 mm in the assay on Bacillus subtilis [8]; 28 mm in the assay on Staphylococcus aureus [9]; 34 mm with Aspergillus niger [11]; 17 mm with Pseudomonas aeruginosa [26]. In addition, the zone of inhibition at 100 µg/disc was found to be 33 mm with Klebsiella pneumoniae [2], 27 mm in the assay with Bacillus subtilis [7], 20 mm in the assay on Pseudomonas aeruginosa [19] and 30 mm in the assay with Staphylococcus aureus [24]. Also, the MFC against Penicillium chrysogenum [3] and with Aspergillus niger [12] was 100 µg in each case. Moreover, the MBC was 50 µg in the assay on Staphylococcus aureus [4], over 200 µg in the assay on Klebsiella pneumoniae [5], 200 µg in the assay on Bacillus subtilis [6] and over 200 µg in the assay with Pseudomonas aeruginosa [21]. Also, the MIC in the assay with Bacillus subtilis [10] worked out at 50 µg; in the assay with Penicillium chrysogenum [14] it was 25 µg; with Aspergillus niger [16], 12.5 µg; in the assay with Klebsiella pneumoniae [17], 50 µg; in the assay on Staphylococcus aureus [20] it was 12.5 µg; in the assay on Pseudomonas aeruginosa [25], 50 µg. In addition, the zone of inhibition at 25 µg/disc with Bacillus subtilis [13] worked out at 24 mm; with Klebsiella pneumoniae [15], 28 mm; in the assay with Aspergillus niger [18], 32 mm; with Pseudomonas aeruginosa [22] it was 15 mm; in the assay on Staphylococcus aureus [23] it was 27 mm.

As to `O=C(N[C@H](CO)[C@H](O)c1ccc([N+](=O)[O-])cc1)C(Cl)Cl` [CHLORAMPHENICOL], the zone of inhibition at 50 µg/disc in the assay with Klebsiella pneumoniae [1] is 40 mm; in the assay with Bacillus subtilis [8] it was 34 mm; in the assay with Staphylococcus aureus [9] it was 33 mm; with Aspergillus niger [11] it was 33 mm; in the assay with Pseudomonas aeruginosa [26] it was 27 mm. In addition, the zone of inhibition at 100 µg/disc in the assay with Klebsiella pneumoniae [2] was 42 mm; in the assay on Bacillus subtilis [7], 38 mm; in the assay with Pseudomonas aeruginosa [19] it was 30 mm; in the assay on Staphylococcus aureus [24] it was 35 mm. Further, the MIC with Bacillus subtilis [10] is 6.25 µg; in the assay on Klebsiella pneumoniae [17], 12.5 µg; with Staphylococcus aureus [20], 6.25 µg; in the assay with Pseudomonas aeruginosa [25] it was 6.25 µg. Moreover, the zone of inhibition at 25 µg/disc in the assay on Bacillus subtilis [13] was 32 mm; in the assay with Klebsiella pneumoniae [15], 38 mm; in the assay on Aspergillus niger [18], 31 mm; in the assay on Pseudomonas aeruginosa [22], 25 mm; with Staphylococcus aureus [23] it was 30 mm.

On to `CC(=O)N1CCN(c2ccc(OCC3COC(Cn4ccnc4)(c4ccc(Cl)cc4Cl)O3)cc2)CC1` (stereo not given) [KETOCONAZOLE], for which the MIC with Penicillium chrysogenum [14] was 12.5 µg; in the assay with Aspergillus niger [16], 6.25 µg.

As for `NC(=S)n1nc(Nc2nc(-c3ccccc3)cs2)cc1-c1ccccc1`, the zone of inhibition at 50 µg/disc was 25 mm in the assay with Klebsiella pneumoniae [1]; 22 mm in the assay on Bacillus subtilis [8]; 25 mm with Staphylococcus aureus [9]; 19 mm in the assay on Aspergillus niger [11]; 15 mm in the assay on Pseudomonas aeruginosa [26]. For the same molecule, the zone of inhibition at 100 µg/disc came to 28 mm with Klebsiella pneumoniae [2], 24 mm in the assay with Bacillus subtilis [7], 17 mm in the assay with Pseudomonas aeruginosa [19] and 26 mm in the assay on Staphylococcus aureus [24]. For the same molecule, the zone of inhibition at 25 µg/disc was 21 mm with Bacillus subtilis [13]; 23 mm in the assay with Klebsiella pneumoniae [15]; 17 mm in the assay with Aspergillus niger [18]; 12 mm in the assay with Pseudomonas aeruginosa [22]; 22 mm in the assay with Staphylococcus aureus [23].
